The results in this text go back to ChEMBL document CHEMBL4007421, “Discovery and Preclinical Characterization of 3-((4-(4-Chlorophenyl)-7-fluoroquinoline-3-yl)sulfonyl)benzonitrile, a Novel Non-acetylenic Metabotropic Glutamate Receptor 5 (mGluR5) Negative Allosteric Modulator for Psychiatric Indications” (J Med Chem, 2017).

By Vd is commonly meant a proportionality between amount in the body and measured concentration, not a real space. What is called IC50 is the concentration needed to halve the response being measured. Usually Ki stands for a measure of affinity in units of concentration, obtained from inhibition or displacement. What is called Tmax is the time from dosing to the highest level.

SMILES strings stand for the structures.

A short description of data set [1]: Terminal elimination half life in female beagle dog at 0.5 mg/kg, iv administered as infusion. It counts as ADME, organism-based, Canis lupus familiaris. As to conditions: in vivo, read-out: beta t1/2 (converted). The essentials: (§1)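 Single-dose PK: i.v. and oral dosing in Crl:CD(SD) rats and beagle dogs, plus a pilot oral nasogastric study in Cynomolgus monkeys using a Type IV lipid formulation. Rat i.v. vehicle was 80% cosolvent. Monkeys were fasted from 2 h before until 2 h after dosing, n=3 per sex. Rats also received [14C]-labelled compound orally at 50 mg/kg, with total radioactivity followed. Parameters are means; monkey values are medians.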

Data set [2] can be described thus: Volume of distribution in male Crl:CD(SD) rat at 0.5 mg/kg, iv. Conditions: in vivo. It counts as ADME, organism-based. The procedure, abridged:
as §1

For data set [3], the target named is T1, Metabotropic glutamate receptor 5 (Homo sapiens, UniProt P41594). Nature of the data set: Negative allosteric modulation of human mGluR5a expressed in CHO cells assessed as reduction in DHPG-induced cytosolic Ca2+ influx after 10 to 20 mins by fluo-4/AM-dye based fluorometric analysis. It counts as functional, cell-based.
T1 sequence (P41594 whole entry): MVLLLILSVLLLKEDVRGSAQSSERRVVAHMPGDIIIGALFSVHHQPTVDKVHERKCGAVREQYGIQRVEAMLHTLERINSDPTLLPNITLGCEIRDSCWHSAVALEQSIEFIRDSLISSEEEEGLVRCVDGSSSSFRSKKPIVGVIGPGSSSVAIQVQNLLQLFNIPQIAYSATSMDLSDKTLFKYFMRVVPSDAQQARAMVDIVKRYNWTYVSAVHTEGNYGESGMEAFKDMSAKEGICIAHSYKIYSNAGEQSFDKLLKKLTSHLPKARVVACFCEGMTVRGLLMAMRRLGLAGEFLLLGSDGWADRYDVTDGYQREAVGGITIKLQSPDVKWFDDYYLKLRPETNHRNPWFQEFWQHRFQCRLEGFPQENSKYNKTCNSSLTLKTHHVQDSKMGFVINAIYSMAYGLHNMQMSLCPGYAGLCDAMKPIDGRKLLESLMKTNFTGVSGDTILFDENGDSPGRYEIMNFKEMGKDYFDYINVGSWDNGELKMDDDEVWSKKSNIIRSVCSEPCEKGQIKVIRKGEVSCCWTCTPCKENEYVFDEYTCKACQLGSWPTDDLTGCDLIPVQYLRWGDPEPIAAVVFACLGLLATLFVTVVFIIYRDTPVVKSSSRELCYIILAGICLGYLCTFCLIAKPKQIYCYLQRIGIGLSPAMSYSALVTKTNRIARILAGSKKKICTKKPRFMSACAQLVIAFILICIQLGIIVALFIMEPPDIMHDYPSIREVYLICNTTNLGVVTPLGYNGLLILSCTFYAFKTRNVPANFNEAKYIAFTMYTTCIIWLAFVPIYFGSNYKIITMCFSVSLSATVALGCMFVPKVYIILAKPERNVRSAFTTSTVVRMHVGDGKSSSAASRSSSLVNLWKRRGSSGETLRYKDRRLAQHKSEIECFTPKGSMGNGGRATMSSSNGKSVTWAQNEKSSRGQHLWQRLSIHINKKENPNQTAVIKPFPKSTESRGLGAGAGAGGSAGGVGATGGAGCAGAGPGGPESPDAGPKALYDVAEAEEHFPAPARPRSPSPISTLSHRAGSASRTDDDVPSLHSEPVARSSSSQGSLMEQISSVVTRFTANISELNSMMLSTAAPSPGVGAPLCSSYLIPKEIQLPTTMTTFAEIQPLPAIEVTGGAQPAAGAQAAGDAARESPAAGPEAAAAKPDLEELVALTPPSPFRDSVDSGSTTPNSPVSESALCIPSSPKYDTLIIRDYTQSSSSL
In data set [4] the target is T1, Metabotropic glutamate receptor 5. Nature of the data set: Displacement of [3H]M-MPEP from recombinant human mGluR5a expressed in human A18 cell membrane homogenate. In general terms: In a radioligand displacement assay an active substance lowers the binding of a labelled ligand.
Another data set has as its system Liver. As to the kind of experiment: Intrinsic clearance in rat liver microsomes at 2.5 uM assessed per gram of liver. The data set is classed as ADME, microsome.
Data set [5] in a line: Tmax in fasted female cynomolgus monkey at 9 mg/kg, po administered as single dose. Conditions: in vivo. It counts as ADME, organism-based, Macaca fascicularis. The essentials: as §1
The test system of a further data set is Rattus norvegicus. Nature of the data set: Terminal elimination half life in female Crl:CD(SD) rat at 50 mg/kg, po using [14C]labeled compound. As to conditions: in vivo. It counts as ADME, organism-based. The essentials: as §1

For `N#Cc1cccc(S(=O)(=O)c2cnc3cc(F)ccc3c2-c2ccc(Cl)cc2)c1`, the half-life in data set [1] was 11.8 h. Also, the Vd in data set [2] is 12.4 L/kg. Also, the IC50 in data set [3] is 13 nM. The Ki in data set [4] is 4.9 nM. The same compound gave a CLint in the data set with Liver of 0.25 mL/min/g. Further, the Tmax in data set [5] amounted to 1.3 h. For the same compound, the “beta t1/2” value with Rattus norvegicus was determined as 8 h.
